Most compounds without a hit are left out; they make up all but 3.4% or so of the library.
KCC2 mod: modulates chloride dependent transport by human KCC2; Q9H2X9; KCC2 cells, thallium flux FluoZin-2 fluorescence; B-score of Tl+ flux slope (higher = more flux/activation; lower = inhibition) at 10 µM; 190,000 compounds, 2.2% hits;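 active = thallium flux slope and its plate-corrected score both differing from the plate sample mean at a set confidence after two filtering rounds, in either direction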;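 also: slope of fluorescence scaled to starting intensity during 10 to 20 s after thallium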
MDM2 E3 inh: inhibitors of human Mdm2 E3 ubiquitin ligase; 210,000 compounds, 0.11% hits; signal enhancement, % at 5 µM; cell-based MDM2 ubiquitination luciferase reporter, 2 h; 0 = plate control, 100 = twice control, blank-subtracted; Q00987;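 active = signal enhancement of 30% or more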;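 also: luminescence tracks abundance of the self-degrading MDM2-luciferase fusion protein; higher signal means inhibition of MDM2 E3 ligase activity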
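Assay system: stable mammalian line carrying autodegrading MDM2–luciferase fusion reporter; Input: 2000 cells in each well; Compound dosing: single-point 5 µM; Schedule: 2 h compound exposure at 37 °C; Signal: SteadyLite luciferase luminescence after 15 min room-temperature reagent incubation; Evaluation: % luminescence enhancement versus blank-corrected plate control mean; Benchmarks: plate controls and plate blanks.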
p97 ATPase inh: inhibitors of human p97 ATPase; P55072; recombinant p97 ATPase, Kinase-Glo ATP luminescence, 3 h; inhibition, % at 8 µM; 220,000 compounds, 0.42% hits; AID 1481; in the data active = inhibition above about 15%
ROMK primary: human ROMK K+ channel modulation, primary screen. B-score at 10 µM. P48048. Tet-inducible ROMK, thallium flux fluorescence; actives lie on both sides. AID 1918. 130,000 compounds, 2% hits;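 active = signal ratio slope over the read window, or its plate-corrected B-score, at least 3 SD from the plate mean, either direction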;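 also: B-score of the F/F0 ratio slope over 7 to 12 s after thallium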
Redox H2O2 prof: compounds producing H2O2 with reducing agent – biochemical, NIH compound library profiling, artefact control for MLSCN library redox annotation, primary screen; DTT-dependent redox cycling H2O2, phenol red/HRP absorbance; 100% = 100 µM peroxide control, 0% = buffer; activation, % at 10 µM; 200,000 compounds, 0.03% hits;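 active = activation of at least 50% relative to the plate's high and low controls in the primary single-dose screen; inactive = activation below 50%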;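 also: compound incubated with DTT at 0.8 mM final as the reducing agent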
PKD1 inh: inhibitors of human PKD1 kinase | Q15139 | PKD1 kinase fluorescence polarization assay | inhibition, % (no concentration beside the values) | 200,000 compounds, 0.056% hits | AID 797; in the data active = inhibition above about 50%
A number is an active result; . = inactive; / = no result shown.

SMILES	KCC2 mod	MDM2 E3 inh	p97 ATPase inh	ROMK primary	Redox H2O2 prof	PKD1 inh
CC1(C)Oc2ccc3ccc(=O)oc3c2-c2cn[nH]c21	.	.	.	/	.	90
C/C(NC(=O)c1ccccc1)=C1/C(=O)CC2C1C2(C)C (centres undefined)	/	.	.	.	.	.
COc1ccccc1-c1cc(C(F)(F)F)nc(S(=O)(=O)CCCC(=O)Nc2cccnc2Cl)n1	/	43	.	.	.	.
CC(C)N1CCC(=NNC(=O)c2ccc(Br)o2)CC1	.	.	.	2.73	.	.
Cc1ccccc1N(CC(=O)N/N=C/c1cc(C)n(-c2ccccc2C)c1C)S(C)(=O)=O	.	.	.	8.5	.	.
O=C(O)C1Nc2c(O)cc(Cl)c([N+](=O)[O-])c2C2C=CCC12 (centres undefined)	.	.	54	.	.	.
COc1cccc(-c2cc3c(=O)n(-c4ccccc4)c(=S)[nH]c3s2)c1	/	.	.	/	.	.
CC(C(=O)NC1CCCc2ccccc21)N1CCN(c2ccc(F)cc2)CC1 (centres undefined)	.	.	.	/	.	.
Cn1c(-c2ccccc2)cnc1SCC(=O)N1CCCc2ccccc21	.	.	.	.	.	.
CCOC(=O)N1C/C(=C\c2ccccc2)C(=O)/C(=C/c2ccccc2)C1	.	46	.	/	/	/
O=C1C2C3C=CC(C3)C2C(=O)N1c1ncn[nH]1 (centres undefined)	.	.	.	/	.	.
Fc1ccc(Cn2nnnc2C(c2cccs2)N2CCN(C3CCCCC3)CC2)cc1 (centres undefined)	.	.	.	.	.	.
CSc1ncc(Cl)c(C(=O)Nc2cccc(C)c2)n1	.	.	.	/	.	.
Cc1ccc(Cl)cc1N(CC(=O)N1CCCCCC1)S(C)(=O)=O	.	.	.	/	.	.
COc1ccccc1C(=O)N/C(=C\c1ccc2c(c1)OCO2)C(=O)NCCc1nc2ccccc2[nH]1	.	.	.	.	.	.
S=c1nc[nH]c2c1sc1nc(-c3ccccc3)c3c(c12)CCCC3	20	.	.	/	.	.
CN(CCC#N)C(=O)Cn1nc(Cc2ccncc2)c2ccccc2c1=O	/	.	.	/	.	.
Cn1c(O)c(N=NC(=O)C2COc3ccccc3O2)c2ccccc21 (centres undefined)	.	.	.	.	/	/
O=C(NC(=S)Nc1ccc(N2CCOCC2)cc1)c1cccc(Cl)c1	6.93	.	.	.	.	.
Cc1cc(NC(=O)CSc2nc(C(C)C)nc3c2c(=O)n(C)c(=O)n3C)no1	/	33.3	.	/	.	.
Cc1n[nH]c(C)c1CCCOc1ccccc1	/	.	.	.	.	.
Cc1ccc(CSCC(=O)NCCc2ccccc2)cc1	.	.	.	.	.	.
Cc1nc([N+](=O)[O-])c(SCC(N)=O)n1Cc1ccccc1	.	.	.	.	.	.
Nc1nc2ccccc2n1CCOc1ccccc1Cl	/	.	.	-3.9	.	.
CCOC(=O)c1c(C)[nH]c(=S)c(C#N)c1-c1ccc(Cl)cc1	10.7	.	.	.	.	.
SMILES	KCC2 mod	MDM2 E3 inh	p97 ATPase inh	ROMK primary	Redox H2O2 prof	PKD1 inh
CCCCn1c(-c2csc(C(C)C)c2)n[nH]c1=S	21	.	.	.	.	.
O=C(Oc1c(Cl)cc(Cl)c2cccnc12)c1ccco1	/	.	.	.	.	.
Cc1ccc(NC(=O)c2ccccc2NS(=O)(=O)c2ccc(Cl)s2)cc1S(=O)(=O)N1CCOCC1	-4.2	.	.	-3.1	.	.
CC(=O)c1cccc(NC(=S)NC(=O)c2cccc(Cl)c2)c1	15.6	.	.	.	.	.
O=C(NCCO)Nc1ccc2nc(-c3ccco3)c(-c3ccco3)nc2c1	/	.	44	/	.	.
N#Cc1c2c(c(-c3ccccc3Cl)[nH]c1=S)CCCC2	40	.	.	.	.	.
CCc1nc(OCCN(C)C)c2oc3ccccc3c2n1	/	.	.	.	.	.
COc1ccc(C)cc1NC(=O)c1ccccc1NS(=O)(=O)c1ccc(Cl)s1	-3.6	.	.	-3.7	.	.
CCN1C/C(=C/c2ccc(OC)c(O)c2)C(=O)/C(=C/c2ccc(OC)c(O)c2)C1	.	50	.	.	.	.
CCCCNC(=S)N/N=C1\C(=O)c2cccc3cccc1c23	4.97	.	.	.	.	.
CCOC(=O)c1ccc(NC(=S)N2CCC(C(N)=O)CC2)cc1	.	.	.	/	.	.
C=CCNC(=S)Nc1sc2c(c1C(=O)OCC)CC(C)(CC)OC2 (centres undefined)	22	.	.	/	.	.

Screens: PubChem BioAssay, several laboratories
